Results on eight compounds are retold here after ChEMBL document CHEMBL4477175, “Sclerotiamide: The First Non-Peptide-Based Natural Product Activator of Bacterial Caseinolytic Protease P” (J Nat Prod, 2016).

Calls of active or inactive are those of the source. The calls are words filed in the database; no cut-off is given here. Bridge positions count the residues as written; N and C are the ends. Square brackets hold non-standard residues; d marks the D form. Peptide text beside a SMILES is read from it. * marks the point of attachment. X1 = O=C(/C=C/C=C/C=C/C=C/C=C/C(=O)*)NC1=C(O)CCC1=O; Pro(4R-Me) = C[C@H]1CN[C@H](C(=O)O)C1; NMeA = CN[C@@H](C)C(=O)O

In experiment [1] the target is T1, ATP-dependent Clp protease proteolytic subunit (Escherichia coli (strain K12), UniProt P0A6G7). Put plainly: Activation of Escherichia coli BLR (DE3) ClpP using Abz-DFAPKMALVPYNO2 as substrate assessed as degradation of substrate peptide preincubated for 15 mins followed by substrate addition measured every 30 mins for 2 hrs by fluorescence assay. The method in brief:
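His-tagged EcClpP, 25 nM tetradecamer, in 25 mM HEPES pH 7.5, 100 mM KCl, 5 mM MgCl2, 10% glycerol, 1 mM DTT. Preincubated with a concentration range of compound for 15 min at 30 °C, then 15 µM final decapeptide added. Read at 30 °C, ex 320/em 420 nm. DMSO-subtracted ΔRFU was fitted for apparent activation constant (Kapp).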

Experiment [2] deals with Bacillus. Put plainly: Activation of Bacillus subtilis ClpP expressed in Escherichia coli BL21 (DE3) using FITC-beta casein as substrate assessed as degradation of substrate peptide at 25 uM preincubated for 15 mins followed by substrate addition measured every 30 mins for 6 hrs by fluorescence assay.
For experiment [3], the target named is ATP-dependent Clp protease proteolytic subunit (Bacillus subtilis (strain 168)) (UniProt P80244). Put plainly: Activation of Bacillus subtilis ClpP expressed in Escherichia coli BL21 (DE3) using beta casein as substrate at 25 uM preincubated for 15 mins followed by substrate addition measured every 30 mins by SDS-PAGE. The method in brief: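 Recombinant His-tagged BsClpP (Ni-NTA then gel filtration), 420 nM tetradecamer in 25 mM Tris-HCl pH 7.5, 100 mM KCl, preincubated with compound for 15 min at 37 °C. Bovine β-casein added to 7.5 µM final. Reactions quenched in Laemmli buffer at 80 °C after 5 min, 30 min, 1 h and/or 2 h. Loss of the β-casein band was followed on a 10% Bis-Tris SDS gel.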
Chain of ATP-dependent Clp protease proteolytic subunit (Bacillus subtilis (strain 168)) (P80244 whole entry, looked up): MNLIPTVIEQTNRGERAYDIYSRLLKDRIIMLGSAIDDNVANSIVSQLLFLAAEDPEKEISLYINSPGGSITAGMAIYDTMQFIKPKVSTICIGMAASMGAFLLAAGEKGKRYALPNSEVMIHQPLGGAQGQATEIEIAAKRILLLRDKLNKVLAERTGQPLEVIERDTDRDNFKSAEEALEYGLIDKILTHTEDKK

Experiment [4] concerns the target T1, ATP-dependent Clp protease proteolytic subunit. Put plainly: Activation of Escherichia coli BLR (DE3) ClpP using FITC-beta casein as substrate assessed as degradation of substrate peptide preincubated for 15 mins followed by substrate addition measured every 30 mins for 6 hrs by fluorescence assay.
Experiment [5] addresses ATP-dependent Clp protease proteolytic subunit (Escherichia coli (strain K12)) (UniProt P0A6G7). The experiment in a line: Activation of Escherichia coli BLR (DE3) ClpP using bovine milk FITC-beta casein as substrate assessed as change in relative fluorescent units at 50 uM preincubated for 15 mins followed by substrate addition measured every 30 mins for 6 hrs by fluorescence assay. Put shortly: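 Single-concentration screen: 300 nM tetradecameric recombinant E. coli ClpP in 25 mM Tris-HCl pH 7.5, 100 mM KCl, preincubated with compound (50 µM) 15 min at 37 °C. FITC-β-casein added (final 1.92 µM). Kept at 37 °C; fluorescence (ex 485/em 538 nm) read every 30 min for 6 h. ΔRFU = well minus 1% DMSO well; hits had end-point above 22 500 RFU.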

The target is the same in experiment [6]. The experiment in a line: Ratio of EC50 for Escherichia coli BLR (DE3) ClpP using FITC-beta casein as substrate to ratio of EC50 for Escherichia coli ClpP using Abz-DFAPKMALVPYNO2 as substrate.
Experiment [7] concerns Bacillus. The experiment in a line: Activation of Bacillus subtilis ClpP expressed in Escherichia coli BL21 (DE3) using FITC-beta casein as substrate assessed as degradation of substrate peptide at 50 uM preincubated for 15 mins followed by substrate addition measured every 30 mins for 2 hrs by fluorescence assay.
For experiment [8], the target named is T2, Beta-casein (Bos taurus) (UniProt P02666).
T2 sequence (whole entry): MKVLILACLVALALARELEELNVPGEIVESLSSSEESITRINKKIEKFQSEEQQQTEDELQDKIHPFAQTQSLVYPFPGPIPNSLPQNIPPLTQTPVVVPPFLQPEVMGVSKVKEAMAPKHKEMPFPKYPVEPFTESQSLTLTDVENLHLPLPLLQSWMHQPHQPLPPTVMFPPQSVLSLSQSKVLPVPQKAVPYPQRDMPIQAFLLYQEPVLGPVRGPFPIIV
Put plainly: Intrinsic proteolytic activity against fluorescein isothiocyanate-conjugated bovine milk beta casein at 50 uM preincubated for 15 mins followed by substrate addition measured every 30 mins for 6 hrs by fluorescence assay. Put shortly:
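Enzyme-free control: compound (50 µM) incubated with FITC-β-casein (1.92 µM) in 25 mM Tris-HCl pH 7.5, 100 mM KCl. Substrate cleavage read as fluorescence at 538 nm emission after 485 nm excitation.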

Experiment [9] deals with Pseudomonas aeruginosa. The experiment in a line: Antibacterial activity against Pseudomonas aeruginosa PAO1116 harboring deltamexAB-oprM/deltamexCD-oprj/deltamexEF-oprN/deltaJK/deltamexXY/deltatriABC mutant assessed as bacterial growth inhibition at 100 uM after 18 hrs by 2-fold dilution method. The experiment is classed as functional, organism-based. Put shortly:
(§1)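 Broth dilution MIC: cells subcultured 1:100 in LB and grown to OD600 ~1.0. Inoculated at 10^5 cells/mL in LB with 2-fold increasing compound concentrations, up to 100 µM. Incubated 18 h at 37 °C; growth scored visually.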

In experiment [10] the target is ATP-dependent Clp protease proteolytic subunit (Bacillus subtilis (strain 168)) (UniProt P80244). The experiment in a line: Activation of Bacillus subtilis ClpP expressed in Escherichia coli BL21 (DE3) using beta casein as substrate at 50 uM preincubated for 15 mins followed by substrate addition measured every 30 mins by SDS-PAGE. Put shortly: (§2)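 His-tagged ClpP (E. coli or B. subtilis) expressed with IPTG overnight at 25 °C and purified by Ni-NTA and gel filtration. 420 nM tetradecamer in 25 mM Tris-HCl pH 7.5, 100 mM KCl, preincubated with compound 15 min at 37 °C. Bovine β-casein added (final 7.5 µM). Quenched in Laemmli buffer at 5 min, 30 min, 1 h and/or 2 h. β-Casein band loss read on 10% Bis-Tris SDS-PAGE.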

For experiment [11], the system named is Escherichia coli. The experiment in a line: Antibacterial activity against Escherichia coli M5418 harboring deltaacrB/deltaacrD/deltaacrEF::spc deltaemrBdeltaemrYdeltaentS::cam deltamacB deltamdtC deltamdtF mutant assessed as bacterial growth inhibition at 100 uM after 18 hrs by 2-fold dilution method. The experiment is classed as functional, organism-based. The method in brief:
as §1

The target in experiment [12] is ATP-dependent Clp protease proteolytic subunit (Escherichia coli (strain K12)) (UniProt P0A6G7). Put plainly: Activation of Escherichia coli BLR (DE3) ClpP using beta casein as substrate at 50 uM preincubated for 15 mins followed by substrate addition measured every 30 mins by SDS-PAGE. To be noted: TDE = time-dependent effect. Put shortly: as §2
Chain of ATP-dependent Clp protease proteolytic subunit (Escherichia coli (strain K12)) (P0A6G7 whole entry): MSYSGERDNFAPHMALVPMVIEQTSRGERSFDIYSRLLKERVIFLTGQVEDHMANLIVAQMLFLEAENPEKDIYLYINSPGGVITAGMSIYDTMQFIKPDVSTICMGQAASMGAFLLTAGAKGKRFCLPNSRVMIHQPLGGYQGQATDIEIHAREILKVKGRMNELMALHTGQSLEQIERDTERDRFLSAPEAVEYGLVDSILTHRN

T1 sequence (P0A6G7 whole entry): as above

For the compound `CCOC(=O)[C@@H]1C(=O)C[C@@](O)(c2ccc(Br)cc2)C[C@H]1C=C(Cl)Cl`, the EC50 was found to be 25.4 µM in experiment [1] and 22.2 µM in experiment [4]. Also, the outcome in [2] and in experiment [3] was inactive.

On to `C=CC(C)(C)[C@@]12Nc3c(ccc4c3C=CC(C)(C)O4)[C@]1(O)C[C@H]1C(=O)N3CCC[C@]3(O)C(=O)N12`, for which the result in experiment [5] was inactive.

Take `CC1(C)C=Cc2c(ccc3c2NC(=O)[C@@]32C[C@@]34NC(=O)[C@]5(CCCN5C3=O)C[C@H]4C2(C)C)O1`: in experiment [5], the outcome was inactive.

Regarding `CC1(C)C=Cc2c(ccc3c2[N+]([O-])=C2C3=C[C@@]34NC(=O)[C@]5(CCCN5C3=O)CC4C2(C)C)O1` (some centres not stated), in experiment [5], the result was inactive.

As for `CC1(C)C=Cc2c(ccc3c4c([nH]c23)C(C)(C)C2C[C@]35CCCN3C(=O)[C@@]2(C4)NC5=O)O1` (some centres not stated), the outcome in [5] was inactive.

Take `CC1(C)C=Cc2c(ccc3c4c(n(O)c23)C(C)(C)C2C[C@]35CCCN3C(=O)[C@]2(NC5=O)C4=O)O1` (some centres not stated): the result in [5] was inactive.

Consider `C[C@@H]1C[C@H]2C(=O)OC[C@H](NC(=O)[C@H](Cc3ccccc3)NC(=O)/C=C/C=C/C=C/C=C/C=C/C(=O)NC3=C(O)CCC3=O)C(=O)N3CCC[C@H]3C(=O)N(C)[C@@H](C)C(=O)N[C@@H](C)C(=O)N2C1` (X1-FSP[NMeA]A[Pro(4R-Me)]; ester 2-C), for which the EC50 in experiment [1] worked out at 0.1 µM; in [4], 1.2 µM. Moreover, in experiment [6], the Ratio EC50 is 10.

`CC1(C)C=Cc2c(ccc3c2NC(=O)[C@@]32[C@H](O)[C@@]34NC(=O)[C@]5(CCCN5C3=O)C[C@H]4C2(C)C)O1` [SCLEROTIAMIDE]: the outcome in experiment [7], in experiment [8], in experiment [9], in experiment [10] and in experiment [11] was inactive. In addition, the EC50 was 39.6 µM in experiment [1] and 87.5 µM in experiment [4]. Also, the Activity result in experiment [12] was “Tde”; in [5], 29900 RFU. The Ratio EC50 in [6] is 2.2.
